Reference: ChEMBL document CHEMBL1152266, “Synthesis of 3,6-diazabicyclo[3.1.1]heptanes as novel ligands for neuronal nicotinic acetylcholine receptors” (Bioorg Med Chem Lett, 2008)

How the values were obtained:
[1] = target: Neuronal acetylcholine receptor; alpha4/beta2 (Rattus norvegicus, UniProt P09483+P12390); assay: Displacement of [3H]epibatidine form alpha4beta2 nAChR in rat cortex
Summary of the method: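 Radioligand binding in rat cortex tissue using [³H]-epibatidine to label α4β2 sites. Ki reported as the mean (% coefficient of variation) of three independent determinations.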

[2] = target: Neuronal acetylcholine receptor subunit alpha-7 (Rattus norvegicus, UniProt Q05941); assay: Displacement of [3H]alpha-bungarotoxin form alpha7 nAChR in rat cortex
[3] = species: Rattus norvegicus; assay: Selectivity ratio of Ki for rat alpha7 nAChR to Ki for rat alpha4beta2 nAChR

Neuronal acetylcholine receptor; alpha4/beta2, sequence (P09483 whole entry): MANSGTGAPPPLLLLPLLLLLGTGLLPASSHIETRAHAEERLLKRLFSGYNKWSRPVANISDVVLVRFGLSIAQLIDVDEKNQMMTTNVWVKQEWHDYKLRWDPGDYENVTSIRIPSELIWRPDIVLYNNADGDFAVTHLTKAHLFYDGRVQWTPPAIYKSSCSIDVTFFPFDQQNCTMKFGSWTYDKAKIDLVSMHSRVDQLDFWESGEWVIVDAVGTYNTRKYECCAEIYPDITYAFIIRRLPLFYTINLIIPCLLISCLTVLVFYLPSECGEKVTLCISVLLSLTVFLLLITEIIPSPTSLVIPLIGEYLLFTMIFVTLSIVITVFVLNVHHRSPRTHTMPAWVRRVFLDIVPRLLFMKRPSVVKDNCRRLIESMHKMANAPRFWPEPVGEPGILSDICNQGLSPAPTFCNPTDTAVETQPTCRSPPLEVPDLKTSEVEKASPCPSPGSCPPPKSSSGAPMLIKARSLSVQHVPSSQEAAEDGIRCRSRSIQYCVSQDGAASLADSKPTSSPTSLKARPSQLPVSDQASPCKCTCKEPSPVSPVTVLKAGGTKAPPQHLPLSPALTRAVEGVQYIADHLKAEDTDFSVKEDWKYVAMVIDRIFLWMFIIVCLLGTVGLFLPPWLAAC
Neuronal acetylcholine receptor; alpha4/beta2, sequence (P12390 whole entry): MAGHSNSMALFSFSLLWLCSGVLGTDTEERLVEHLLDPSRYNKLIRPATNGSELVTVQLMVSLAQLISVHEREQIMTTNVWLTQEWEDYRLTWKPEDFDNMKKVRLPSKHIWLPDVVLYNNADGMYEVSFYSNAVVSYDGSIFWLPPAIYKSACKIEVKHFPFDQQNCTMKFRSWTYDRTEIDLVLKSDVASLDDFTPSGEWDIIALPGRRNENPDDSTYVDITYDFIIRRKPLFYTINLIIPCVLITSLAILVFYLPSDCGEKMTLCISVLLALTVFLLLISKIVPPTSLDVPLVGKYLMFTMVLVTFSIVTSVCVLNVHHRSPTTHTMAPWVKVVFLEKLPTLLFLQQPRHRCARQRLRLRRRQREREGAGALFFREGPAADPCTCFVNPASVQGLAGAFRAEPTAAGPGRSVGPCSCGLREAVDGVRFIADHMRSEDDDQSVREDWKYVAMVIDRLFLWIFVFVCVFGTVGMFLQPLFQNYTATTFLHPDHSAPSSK
Neuronal acetylcholine receptor subunit alpha-7, sequence (Q05941 whole entry): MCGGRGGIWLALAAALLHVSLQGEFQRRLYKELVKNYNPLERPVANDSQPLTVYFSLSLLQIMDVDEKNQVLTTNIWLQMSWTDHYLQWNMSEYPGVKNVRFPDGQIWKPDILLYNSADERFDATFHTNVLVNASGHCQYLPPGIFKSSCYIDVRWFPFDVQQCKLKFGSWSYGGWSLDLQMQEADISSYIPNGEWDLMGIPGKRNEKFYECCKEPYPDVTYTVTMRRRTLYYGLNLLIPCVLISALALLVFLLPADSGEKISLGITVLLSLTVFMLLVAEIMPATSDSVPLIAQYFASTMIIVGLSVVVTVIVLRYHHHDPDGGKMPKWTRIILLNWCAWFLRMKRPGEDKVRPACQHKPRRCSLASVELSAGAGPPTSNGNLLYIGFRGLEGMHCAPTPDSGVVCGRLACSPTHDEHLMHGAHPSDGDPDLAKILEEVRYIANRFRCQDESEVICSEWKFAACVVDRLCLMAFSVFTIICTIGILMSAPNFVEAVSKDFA

| Compound | Ki [1] | Ki [2] | Ratio Ki [3] |
| --- | --- | --- | --- |
| Brc1ccc(N2CC3CC(C2)N3)cn1 | 0.039 nM | 50.5 nM | 1300 |
| Clc1ccc(N2CC3CC(C2)N3)cn1 | 0.023 nM | 4.1 nM | 178 |
| c1cncc(N2CC3CC(C2)N3)c1 | 0.056 nM | 1.36 nM | 24.3 |
| Clc1ccc(N2CC3CC(C2)N3)nn1 | 0.168 nM | 25 nM | 149 |
| O=[N+]([O-])c1ccc(N2CC3CC(C2)N3)cc1 | 1.2 nM | 28000 nM | 23300 |
| CN1C2CC1CN(c1ccc(Cl)nc1)C2 | 0.43 nM | 20 nM | 46.5 |
